The subject of series [1] is Yersinia pseudotuberculosis YPIII. In words: Inhibition of T3S in Yersinia pseudotuberculosis YPIII expressing yopE-luxAB at 1.56 uM after 3 hrs by luciferase reporter gene assay. The method in brief:
(§1)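 Strain YPIII pIB102 (yopE-luxAB) grown overnight at room temperature in BHI with 5 mM EGTA and 20 mM MgCl2 (calcium depletion), adjusted to OD600 0.088–0.095. Compound added from DMSO at 1.56–200 µM final (eight concentrations). Shaken 1 h at room temperature, then 2 h at 37 °C. Decanal added and light emission read immediately. Triplicates, repeated at least three times.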
(Reporter assays use an easily measured gene product as a stand-in for the process of interest.)

Series [2] has the same test system. As to the kind of experiment: Inhibition of T3S in Yersinia pseudotuberculosis YPIII expressing yopE-luxAB at 3.13 uM after 3 hrs by luciferase reporter gene assay. The method in brief: as §1
Series [3] has the same test system. In words: Inhibition of T3S in Yersinia pseudotuberculosis YPIII expressing yopE-luxAB at 6.25 uM after 3 hrs by luciferase reporter gene assay. The method in brief: as §1
The test system is the same in series [4]. In words: Inhibition of T3S in Yersinia pseudotuberculosis YPIII expressing yopE-luxAB at 12.5 uM after 3 hrs by luciferase reporter gene assay. The method in brief:
as §1

Series [5] has the same test system. As to the kind of experiment: Inhibition of T3S in Yersinia pseudotuberculosis YPIII expressing yopE-luxAB at 25 uM after 3 hrs by luciferase reporter gene assay. The gist of the method: as §1
Series [6] has the same test system. As to the kind of experiment: Inhibition of T3S in Yersinia pseudotuberculosis YPIII expressing yopE-luxAB at 50 uM after 3 hrs by luciferase reporter gene assay. The method in brief:
as §1

Series [7] shares this test system. In words: Inhibition of T3S in Yersinia pseudotuberculosis YPIII expressing yopE-luxAB at 100 uM after 3 hrs by luciferase reporter gene assay. The gist of the method: as §1
Series [8] has the same test system. As to the kind of experiment: Inhibition of T3S in Yersinia pseudotuberculosis YPIII expressing yopE-luxAB at 200 uM after 3 hrs by luciferase reporter gene assay. The method in brief: as §1
For series [9], the system named is Yersinia pseudotuberculosis. In words: Antibacterial activity against Yersinia pseudotuberculosis expressing pIB102 at 50 uM after 23 hrs by broth dilution assay. Type of series: functional, organism-based. The method in brief:
(§2)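 Wild-type pIB102 grown overnight in LB at room temperature, diluted to OD600 = 0.1 in LB with 2.5 mM CaCl2. Compound added from DMSO stock to final 50 and 100 µM. Incubated at 37 °C with absorbance at 595 nm read over 23 h.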

For series [10], the system named is Escherichia coli. As to the kind of experiment: Antibacterial activity against Escherichia coli DH5[alpha] at 50 uM after 23 hrs by broth dilution assay. Type of series: functional, organism-based. The gist of the method: (§3)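 Overnight LB culture of E. coli DH5α grown at 37 °C, diluted to OD600 0.1 in LB with 2.5 mM CaCl2; compound added from DMSO stock to final 50 or 100 µM. Incubated at 37 °C with absorbance at 595 nm followed over 23 h.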
A general note: Broth dilution looks for growth in wells or tubes with falling amounts of substance.

Series [11] deals with Yersinia pseudotuberculosis. As to the kind of experiment: Antibacterial activity against Yersinia pseudotuberculosis expressing pIB102 at 100 uM after 23 hrs by broth dilution assay. Type of series: functional, organism-based. The gist of the method:
as §2

Series [12] concerns Escherichia coli. In words: Antibacterial activity against Escherichia coli DH5[alpha] at 100 uM after 23 hrs by broth dilution assay. Type of series: functional, organism-based. The method in brief: as §3
The subject of another series is Chlamydia trachomatis. As to the kind of experiment: Antibacterial activity against Chlamydia trachomatis infected in human HeLa 229 cells after 35 hrs by fluorescence microscopy. Type of series: functional. The method in brief:
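HeLa 229 monolayers infected with C. trachomatis serovar L2, MOI 0.3; compounds diluted in RPMI 1640 with 10% FCS, 2 mM L-glutamine, 8 µg/mL gentamicin (DMSO final 1%) added 1 h post-infection at 50, 25, 12.5, 6.25, 3.13 µM. 35 h at 37 °C, 5% CO2; methanol fixation, immunostaining, fluorescence microscopy at 200×. MIC = lowest concentration with no intracellular inclusions; duplicates, ≥3 occasions.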

The nature of series [13]: Cytotoxicity against human HeLa 229 cells assessed as cell viability at 50 uM after 28 hrs using resazurin staining by fluorescence microscopy. The series is classed as cell-based. Particulars: read-out: Activity. The method in brief:
(§4)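 HeLa 229 viability measured at 50 and 25 µM using resazurin added 4 h before read-out; cell-free wells with medium plus compound exclude chemical reduction of resazurin. Scored relative to DMSO control, plus microscopic scoring; non-toxic defined as at least 70% viability versus control. Triplicates, repeated at least three times.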
Background: Alamar Blue is a resazurin reagent that responds to reducing activity.

A short description of series [14]: Cytotoxicity against human HeLa 229 cells assessed as cell viability at 25 uM after 28 hrs using resazurin staining by fluorescence microscopy. The series is classed as cell-based. Particulars: read-out: Activity. The gist of the method: as §4
The target in series [15] is Tyrosine-protein phosphatase YopH (Yersinia pseudotuberculosis serotype I (strain IP32953)) (UniProt P08538). In words: Inhibition of YopH in Yersinia pseudotuberculosis YPIII expressing yopE-luxAB treated 3 hrs before substrate addition measured after 15 mins by microplate reader. The gist of the method:
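Same calcium-depleted YPIII pIB102 cultures and compound exposure (1 h room temperature, then 2 h 37 °C). An aliquot of the bacterial suspension was mixed with 25 mM p-nitrophenyl phosphate, 40 mM MES pH 5.0, 1.6 mM DTT. Incubated 15 min at 37 °C, quenched with 1 M NaOH, absorbance read at 405 nm. Triplicates, repeated at least three times.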

Series [16] relates to Yersinia pseudotuberculosis. In words: Antibacterial activity against Yersinia pseudotuberculosis expressing pIB102 infected in mouse J774 cells assessed as inhibition of bacteria-induced cell death at 50 uM after 14 hrs using calcein AM staining by fluorescence microscopy. The series is classed as functional, organism-based. The method in brief: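 J774A macrophages (4 × 10^4 cells/well) grown 24 h in DMEM/10% FCS/gentamicin. Wild-type pIB102 grown in LB plus kanamycin overnight at room temperature, diluted 1/10 in DMEM, shaken 1 h at room temperature then 2 h at 37 °C. Added at OD600 = 0.002 with compound (25, 50, 100 µM final; DMSO <0.5%). Incubated 14 h, 37 °C, 5% CO2. CalceinAM 40 min, fluorescence 485/535 nm; uninfected cells = 100% viability.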

Another series has as its system J774. As to the kind of experiment: Cytotoxicity against mouse J774 cells at 25 to 100 uM after 14 hrs using calcein AM staining by fluorescence microscopy. Type of series: cell-based. Particulars: j774, 14 h. The method in brief:
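J774A macrophages (4×10⁴/well, DMEM with 10% FCS, gentamicin 3 µg/mL, 24 h at 37 °C, 5% CO2) washed with PBS, then given fresh DMEM with compound plus bacteria (OD600 0.002), final 25, 50, 100 µM, DMSO below 0.5%. ETEC grown overnight in LB at 37 °C, diluted and grown 3 h. 14 h at 37 °C, 5% CO2; CalceinAM 40 min, fluorescence 485/535 nm, confirmed by microscopy; uninfected cells = 100% viability; gentamicin 5 µg/mL rescue control.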

SMILES strings stand for the structures. Values after ≈ are worked out from the molar mass of the structure shown. Active and inactive are the calls of the source.

Sequence of Tyrosine-protein phosphatase YopH (Yersinia pseudotuberculosis serotype I (strain IP32953)) (P08538 whole entry): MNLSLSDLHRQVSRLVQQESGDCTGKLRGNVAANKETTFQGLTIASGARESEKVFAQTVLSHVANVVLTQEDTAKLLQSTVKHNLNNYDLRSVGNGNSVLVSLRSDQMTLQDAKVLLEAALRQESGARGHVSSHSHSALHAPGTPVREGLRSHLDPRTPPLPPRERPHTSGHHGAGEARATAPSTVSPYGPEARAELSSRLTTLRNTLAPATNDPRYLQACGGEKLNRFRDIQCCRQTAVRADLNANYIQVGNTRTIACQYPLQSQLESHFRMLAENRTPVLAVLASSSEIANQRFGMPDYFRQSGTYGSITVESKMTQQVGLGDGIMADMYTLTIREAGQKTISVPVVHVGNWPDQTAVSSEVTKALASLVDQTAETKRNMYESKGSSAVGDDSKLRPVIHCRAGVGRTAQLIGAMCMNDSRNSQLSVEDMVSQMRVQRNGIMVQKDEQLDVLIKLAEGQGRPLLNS

Broadly, the inhibition is the relative decrease from the control value, in per cent. As usually defined, the MIC is the lowest concentration that inhibits growth of the organism. Take `O=C(N/N=C/c1cccc(F)c1O)c1ccc([N+](=O)[O-])cc1`: the inhibition is 1% in [1]; 7% in [2]; 2% in [3]; 4% in series [4]; 19% in series [5]; 28% in [6]. In addition, the values for the inhibition in series [7] and in series [8] were 20% and 59%, respectively. Also, the outcome (in [9]; with Escherichia coli [10]; in series [11]; in the series on Escherichia coli [12]) was inactive. Further, the MIC against Chlamydia trachomatis is 50 µM (≈ 15.2 µg/mL). Moreover, the viability at 28 h, 50 µM in [13] stood at 72%. For the same compound, the viability at 28 h, 25 µM in [14] was 75%.

For the compound `COc1cc(C(=O)N/N=C/c2ccc(O)c(O)c2O)cc(OC)c1OC`, the inhibition in series [1] is -10%; in series [2], 11%; in [3], 14%; in series [4], 19%; in [5], 31%; in series [6], 50%. Further, the inhibition in series [7] was 58%; in series [8] it was 62%. The inhibition entry in series [15] is “inactive”. Also, the outcome (in series [9]; with Escherichia coli [10]; in series [11]; in the series with Escherichia coli [12]) was inactive.

For `CCN(CC)c1ccc(/C=N/NC(=O)c2ccc(OC)c(OC)c2)c(O)c1`, the inhibition came to 14% in series [2]; 14% in series [3]; 29% in [4]; 44% in [5]; 66% in [6]; 66% in [7]. In addition, the inhibition in [8] is 56%. In series [15], the inhibition entry is “inactive”. For the same compound, the result (in [9]; with Escherichia coli [10]; in series [11]; in the series with Escherichia coli [12]) was inactive.

For `O=C(N/N=C/c1cc(Br)ccc1O)c1ccncc1`, the inhibition in series [1] is -8%; in series [2], 14%; in series [3] it was 13%; in [4] it was 24%; in [5] it was 43%; in [6] it was 87%. For the same compound, the inhibition in [7] amounted to 95%; in series [8] it was 98%. For the same compound, the outcome (in series [9]; with Escherichia coli [10]; in series [11]; in the series on Escherichia coli [12]) was inactive. Further, the inhibition result in series [16] is “Active”. Besides, the Activity result in the series with J774 is recorded as “Non-toxic”.

With `COc1cc(Br)cc(/C=N/NC(=O)Cc2ccccc2)c1O`, the inhibition in series [1] was 10%; in [2], 18%; in series [3] it was 12%; in [4], 15%; in [5], 9%; in [6] it was 22%. The inhibition in series [7] worked out at 57%; in series [8], 65%. The outcome (in series [9]; in the series with Escherichia coli [10]; in [11]; in the series with Escherichia coli [12]) was inactive. Also, the MIC entry with Chlamydia trachomatis was “inactive”. Besides, the viability at 28 h, 50 µM in series [13] amounted to 33%. For the same compound, the viability at 28 h, 25 µM in [14] worked out at 58%.

In the case of `COc1ccc(Br)c(/C=N/NC(=O)c2ccncc2)c1O`, the inhibition in series [2] is 9%; in series [3], 18%; in series [4] it was 18%; in series [5] it was 27%; in [6] it was 54%; in [7], 77%. In [8], the inhibition amounted to 35%. Further, in series [15], the inhibition entry is “inactive”. Moreover, the result (in series [9]; in the series on Escherichia coli [10]; in series [11]; with Escherichia coli [12]) was inactive.

As to `COc1cccc(C(=O)N/N=C/c2cc(Br)ccc2O)c1`, the inhibition is 6% in series [1]; 15% in [2]; 8% in [3]; 15% in series [4]; 22% in series [5]; 44% in [6]. In addition, the figures for the inhibition in series [7] and in [8] were 71% and 77%, respectively. In addition, the result (in series [9]; in the series on Escherichia coli [10]; in series [11]; in the series on Escherichia coli [12]) was inactive. The MIC in the series with Chlamydia trachomatis was determined as 25 µM (≈ 8.73 µg/mL). In addition, the viability at 28 h, 50 µM in series [13] worked out at 65%. Moreover, the viability at 28 h, 25 µM in [14] is 73%.

Consider `O=C(Cc1ccccc1)N/N=C/c1cc(Br)ccc1O`, for which the inhibition stood at 15% in series [1]; 4% in series [2]; 10% in series [3]; 7% in [4]; 15% in [5]; 26% in series [6]. Moreover, the inhibition was determined as 39% in [7] and 50% in [8]. Moreover, the result (in series [9]; with Escherichia coli [10]; in series [11]; in the series on Escherichia coli [12]) was inactive. The compound further displayed an MIC against Chlamydia trachomatis of 50 µM (≈ 16.7 µg/mL). Further, the viability at 28 h, 50 µM in series [13] came to 74%. In addition, the viability at 28 h, 25 µM in [14] came out at 75%.

As for `NC(=O)C(=O)N/N=C/c1c(O)cc(O)cc1O`, the inhibition in series [1] was -1%; in series [2] it was 5%; in series [3], 17%; in [4], 17%; in series [5] it was 26%; in series [6], 51%. Moreover, the inhibition in series [7] was 63%; in [8], 64%. Besides, the inhibition entry in series [15] was “inactive”. In addition, the outcome (in series [9]; with Escherichia coli [10]; in [11]; in the series with Escherichia coli [12]) was inactive.

These data come from ChEMBL document CHEMBL1156948, “Statistical molecular design of a focused salicylidene acylhydrazide library and multivariate QSAR of inhibition of type III secretion in the Gram-negative bacterium Yersinia” (Bioorg Med Chem, 2010).
